Reference: article PMC4508496 (Theranostics, 2015)
Entries after “also recorded” stand apart in the source; their conditions may differ. Blank lines part the entries; values can stand above or below the compound they belong to. * marks the point of attachment. AMC = Cc1cc(=O)oc2cc(N*)ccc12; Boc = CC(C)(C)OC(=O)*

Legend:
[1] = test system: MDA-MB-468 cells; assay: Cell uptake of 1; format: cell-based, human; conditions: 30 min; 600,000 MDA-MB-468 cells, 1 µCi of 1; γ-counter
Outline: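 MDA-MB-468 cells (600,000 per well) were seeded for 6 h. Medium was then replaced with fresh medium carrying 1 µCi of the 18F-labelled probe per well. Cells and medium were harvested at 5, 10, 20, 30, 60 and 90 min, and radioactivity was counted on a γ-counter.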

[2] = test system: MDA-MB-468 cells; assay: Cellular efflux titration; format: cell-based, human; conditions: 120 min efflux
Outline: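 MDA-MB-468 cells (1 million per well) were loaded for 1 h at 37 °C with 4 μCi of the 18F probe plus 0, 5, 25 or 50 μM of its non-radioactive analogue. Medium was then refreshed, marking efflux time 0. At 5–120 min the medium was exchanged and the removed medium was γ-counted. Cells were harvested and counted at 120 min to back-calculate total radioactivity at time 0.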

[3] = Pharmacokinetic study of 1 in mice after i.v. administration; format: in vivo; conditions: i.v. about 3.0 mCi/kg, n = 5
Outline: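 Mice received the 18F radiotracer intravenously at about 3.0 mCi/kg. Mean plasma concentration–time profiles were fitted to a two-compartment model, from which t1/2, AUC0-t, CLtot, Vd and Cmax were derived.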

[4] = test system: MDA-MB-468 tumor; assay: MicroPET tumor uptake in MDA-MB-468 tumor-bearing nude mice; format: in vivo; conditions: for tumor uptake of 1: PET, n = 4
Outline: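 Female BALB/c nude mice (4–8 weeks) received subcutaneous foreleg xenografts of 4 × 10^7 MDA-MB-468 cells in PBS, grown 4–6 weeks. Under isoflurane, mice were randomised to tail-vein dosing: 85 µCi of the 18F probe alone, or the probe plus 20 µmol/kg of its non-radioactive analogue. Ten-minute static PET scans were taken at 10 min to 6 h, reconstructed by 3D OSEM without attenuation or scatter correction. Decay-corrected ROI values were converted assuming 1 g/mL tissue density and divided by administered activity to give %ID/g.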

[5] = biological target: T1, furin (Homo sapiens, UniProt P09958); conditions: 30 °C; ref Bachem; cited from earlier work
T1 sequence (P09958 108-595 limits assumed): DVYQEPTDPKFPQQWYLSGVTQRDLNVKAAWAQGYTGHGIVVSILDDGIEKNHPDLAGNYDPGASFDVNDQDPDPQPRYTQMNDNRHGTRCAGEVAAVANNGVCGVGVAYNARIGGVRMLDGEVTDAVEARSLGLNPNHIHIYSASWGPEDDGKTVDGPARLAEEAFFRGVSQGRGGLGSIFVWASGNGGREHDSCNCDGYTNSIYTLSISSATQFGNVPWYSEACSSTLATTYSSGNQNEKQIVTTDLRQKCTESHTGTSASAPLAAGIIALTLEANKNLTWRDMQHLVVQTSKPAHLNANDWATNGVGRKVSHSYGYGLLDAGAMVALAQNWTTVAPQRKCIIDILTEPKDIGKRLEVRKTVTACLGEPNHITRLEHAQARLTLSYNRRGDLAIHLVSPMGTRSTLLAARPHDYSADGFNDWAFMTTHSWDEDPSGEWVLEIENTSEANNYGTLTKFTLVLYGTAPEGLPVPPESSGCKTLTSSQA

[6] = biological target: T1, furin; assay: Michaelis-Menten kinetics of furin cleavage; format: biochemical
[7] = biological target: T1, furin; assay: Time course HPLC analysis of furin-controlled condensation; format: biochemical; conditions: 100 µM, 1 nmol/U of furin, 37 °C
Outline: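 The non-radioactive analogue (100 µM) was incubated with furin (1 nmol/U) at 37 °C. Mixtures were analysed by HPLC eluted with CH3CN and water, each containing 0.1% TFA, against the untreated compound in water.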

[8] = Nanoparticle characterisation after furin incubation; format: physicochemical; conditions: 100 μM, furin 1 nmol/U, pH 7.4, 37 °C, 4 h vs before incubation
Outline: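 The non-radioactive analogue (100 µM) was incubated with furin (1 nmol/U) for 4 h at 37 °C. UV-vis spectra were recorded at room temperature. For TEM (200 kV), carbon-coated copper grids were dipped in the suspension, plunged into liquid nitrogen and freeze-dried. SEM was run on the same mixture. One furin unit releases 1 pmol MCA from Boc-RVRR-MCA per minute at 30 °C.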

[9] = test system: MDA-MB-468 cells; assay: Cell permeability of 1-Cold by fluorescence cell imaging; format: cell-based, human; conditions: 100 µM, 37 °C, 0.5 h, fluorescence microscopy
Outline: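 MDA-MB-468 breast adenocarcinoma cells were grown in DMEM with 10% FBS at 37 °C under 5% CO2. Cells (3 × 10^6) were exposed to the test compound (100 µM, 37 °C, 0.5 h) and washed three times with PBS. They were then imaged live on an inverted fluorescence microscope in the DAPI channel, with DIC overlay. The probe emits at 450 nm after intracellular furin-driven condensation.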

[10] = test system: MDA-MB-468 cells; assay: MTT assay; format: cell-based, human; conditions: for cells survived (MTT): MDA-MB-468
Outline: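 MDA-MB-468 cells in log phase were seeded at 3 × 10^3 per well and settled 12 h (37 °C, 5% CO2). They were then exposed to the test compound at 25, 50 or 100 µM in medium for 3, 6 or 12 h. MTT (5 mg/mL stock in PBS, pH 7.4) was added for 4 h, and formazan was dissolved in 10% SDS/PBS. Absorbance was read at 570/680 nm. Viability (%) = mean treated absorbance / mean control absorbance × 100.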

cellular uptake (plateau) [1]: 20.4 % of total radioactivity
initial radioactivity retained after cell efflux ([2]; 4 μCi of 1 alone, 1 h pre-incubation 37 °C, 1 million cells): 13.1 ± 1.2%
initial radioactivity retained after cell efflux ([2]; 4 μCi of 1 co-incubated with 5 μM 1-Cold): 20.3 ± 4.2%
initial radioactivity retained after cell efflux ([2]; 4 μCi of 1 co-incubated with 25 μM 1-Cold): 28.5 ± 1.4%
initial radioactivity retained after cell efflux ([2]; 4 μCi of 1 co-incubated with 50 μM 1-Cold): 32.1 ± 0.9%
Cmax [3]: 7.471 mCi L^-1
mean AUC0-t [3]: 452.2 min mCi L^-1
tumor uptake ratio (Co-injected/1 alone) ([4]; 10 min p.i.): 2.5
tumor uptake of 1 ([4]; 10 min p.i., 85 µCi 1 alone): 1.02 ± 0.19 % ID/g
tumor uptake of 1 ([4]; 10 min p.i., co-injected 85 µCi 1 + 20 µmol/kg 1-Cold): 2.52 ± 0.95 % ID/g
tumor uptake ratio (Co-injected/1 alone) ([4]; 30 min p.i.): 3.6
tumor uptake of 1 ([4]; 30 min p.i., 85 µCi 1 alone): 1.12 ± 0.08 % ID/g
tumor uptake of 1 ([4]; 30 min p.i., co-injected 85 µCi 1 + 20 µmol/kg 1-Cold): 4.08 ± 0.48 % ID/g
tumor uptake ratio (Co-injected/1 alone) ([4]; 60 min p.i.): 6.4
tumor uptake of 1 ([4]; 60 min p.i., 85 µCi 1 alone): 0.52 ± 0.18 % ID/g
tumor uptake of 1 ([4]; 60 min p.i., co-injected 85 µCi 1 + 20 µmol/kg 1-Cold): 3.31 ± 1.22 % ID/g
tumor uptake ratio (Co-injected/1 alone) ([4]; 120 min p.i.): 7.9
tumor uptake of 1 ([4]; 120 min p.i., co-injected 85 µCi 1 + 20 µmol/kg 1-Cold): 2.27 ± 1.86 % ID/g
tumor uptake of 1 ([4]; 240 min p.i., 85 µCi 1 alone): 0.19 ± 0.03 % ID/g
tumor uptake of 1 ([4]; 240 min p.i., co-injected 85 µCi 1 + 20 µmol/kg 1-Cold): 1.55 ± 1.75 % ID/g
tumor uptake ratio (Co-injected/1 alone) ([4]; 360 min p.i.): 6.5
tumor uptake of 1 ([4]; 360 min p.i., 85 µCi 1 alone): 0.19 ± 0.05 % ID/g
tumor uptake of 1 ([4]; 360 min p.i., co-injected 85 µCi 1 + 20 µmol/kg 1-Cold): 1.28 ± 1.07 % ID/g
Compound: Acetyl-Arg-Val-Arg-Arg-Cys(StBu)-Lys(^18F-FB)-CBT [compound 1]

Compound: Boc-RVRR-{AMC} [Boc-RVRR-AMC]
speed of furin cleavage of commercial substrate [5]: 1 pmol/U per min

Compound: CC(=O)N[C@@H](CCCNC(=N)N)C(=O)N[C@H](C(=O)N[C@@H](CCCNC(=N)N)C(=O)N[C@@H](CCCNC(=N)N)C(=O)N[C@@H](CSSC(C)(C)C)C(=O)N[C@@H](CCCCNC(=O)c1ccc(F)cc1)C(=O)Nc1ccc2nc(C#N)sc2c1)C(C)C [1-Cold]
Kcat of furin relative to Boc-RVRR-AMC ([6]; calculated, Figure S10): 35 times
Kcat/KM of furin relative to Boc-RVRR-AMC ([6]; calculated, Figure S10): 15 times
binding affinity to furin, fold lower than that of Boc-RVRR-AMC ([6]; from KM values): 2.4 fold
time in which furin-controlled condensation was accomplished [7]: ≤ 2 h
UV-vis absorption at 500-700 nm (light scattering, aggregation) [8]: obvious increase of absorption
cell permeability (intracellular fluorescence) [9]: good cell permeability
cells survived (MTT) ([10]; 25 µM, 3 h): 110%
cells survived (MTT) ([10]; 25 µM, 12 h): 98%
cells survived (MTT) ([10]; 50 µM, 3 h): 103%
cells survived (MTT) ([10]; 50 µM, 12 h): 105%
cells survived (MTT) ([10]; 100 µM, 3 h): 87%
cells survived (MTT) ([10]; 100 µM, 12 h): 68%
cytotoxicity to MDA-MB-468 cells (MTT), in words ([10]; up to 12 h (abstract: 50 µM)): did not impose cytotoxicity; also recorded: nontoxic
